Test system: HEK-293T
Assay: Multiplex assay against HEK293T;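 for Population Tubulin-Different-Phenotype (%): share of the cells with healthy nuclei that show this phenotype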
Assay type: toxicity, cell-based
Conditions: human
Summary of the method: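 With compound added, live cells were imaged on a CQ1 microscope at 37°C and 5% CO2; staining with Hoechst33342, BioTracker Green Microtubule Cytoskeleton Dye, MitoTracker Red and Annexin V Alexa Fluor 680 had been done at seeding. The CellPathfinder machine-learning gating scheme split cells into Hoechst high-intensity objects or normal cells, normal cells into healthy, pyknosed or fragmented nuclei, and pyknosed cells into mitotic or apoptotic. The tubulin, mitochondrial-mass and membrane-permeability phenotypes are per cents of healthy-nucleus cells.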

[1] = 12 h, 1 µM, compound concentration 1 uM, replicate 1
[2] = 12 h, 1 µM, compound concentration 1 uM, replicate 2
[3] = 12 h, 10 µM, compound concentration 10 uM, replicate 1
[4] = 12 h, 10 µM, compound concentration 10 uM, replicate 2
[5] = 24 h, 1 µM, compound concentration 1 uM, replicate 1
[6] = 24 h, 1 µM, compound concentration 1 uM, replicate 2
[7] = 24 h, 10 µM, compound concentration 10 uM, replicate 1
[8] = 24 h, 10 µM, compound concentration 10 uM, replicate 2
[9] = 48 h, 1 µM, compound concentration 1 uM, replicate 1
[10] = 48 h, 1 µM, compound concentration 1 uM, replicate 2
[11] = 48 h, 10 µM, compound concentration 10 uM, replicate 1
[12] = 48 h, 10 µM, compound concentration 10 uM, replicate 2

In the case of CC(=O)c1cc(-c2cc(C(=O)NC3CC3)ccc2C)c2ncccn12, the “Population Apoptotic (%)” value [1] is reported as 51%, the “Population Fragmented Nuclei (%)” value [1] is reported as 11% and the “Population Healthy Nuclei (%)” value [1] is reported as 27%. For the same compound, the “Population Hoechst High Intensity Objects (%)” value [1] was 12%, the “Population Membrane Permeable-Phenotype (%)” value [1] was 3% and the “Population Mitochondria Different-Phenotype (%)” value [1] was 59%. For the same compound, the “Population Mitotic Cells (%)” value [1] was 48%, the “Population Normal (%)” value [1] was 87% and the “Population Pyknosed Nuclei (%)” value [1] was 61%. For the same compound, the “Population Tubulin-Different-Phenotype (%)” value [1] was 36%, the “Total Cell Count” value [1] was 275 and the “Population Apoptotic (%)” value [2] was 16%. For the same compound, the “Population Fragmented Nuclei (%)” value [2] was 1%, the “Population Healthy Nuclei (%)” value [2] was 48% and the “Population Hoechst High Intensity Objects (%)” value [2] was 3%. The “Population Membrane Permeable-Phenotype (%)” value [2] was 5%, the “Population Mitochondria Different-Phenotype (%)” value [2] was 17% and the “Population Mitotic Cells (%)” value [2] was 83%. The “Population Normal (%)” value [2] was 96%, the “Population Pyknosed Nuclei (%)” value [2] was 49% and the “Population Tubulin-Different-Phenotype (%)” value [2] was 21%. For the same compound, the “Total Cell Count” value [2] was 271, the “Population Apoptotic (%)” value [3] was 50% and the “Population Fragmented Nuclei (%)” value [3] was 12%. For the same compound, the “Population Healthy Nuclei (%)” value [3] was 29%, the “Population Hoechst High Intensity Objects (%)” value [3] was 15% and the “Population Membrane Permeable-Phenotype (%)” value [3] was 4%. For the same compound, the “Population Mitochondria Different-Phenotype (%)” value [3] was 81%, the “Population Mitotic Cells (%)” value [3] was 49% and the “Population Normal (%)” value [3] was 84%. The “Population Pyknosed Nuclei (%)” value [3] was 58%, the “Population Tubulin-Different-Phenotype (%)” value [3] was 39% and the “Total Cell Count” value [3] was 265. For the same compound, the “Population Apoptotic (%)” value [4] was 22%, the “Population Fragmented Nuclei (%)” value [4] was 6% and the “Population Healthy Nuclei (%)” value [4] was 31%. The “Population Hoechst High Intensity Objects (%)” value [4] was 4%, the “Population Membrane Permeable-Phenotype (%)” value [4] was 5% and the “Population Mitochondria Different-Phenotype (%)” value [4] was 38%. The “Population Mitotic Cells (%)” value [4] was 77%, the “Population Normal (%)” value [4] was 95% and the “Population Pyknosed Nuclei (%)” value [4] was 62%. For the same compound, the “Population Tubulin-Different-Phenotype (%)” value [4] was 21%, the “Total Cell Count” value [4] was 199 and the “Population Apoptotic (%)” value [5] was 51%. The “Population Fragmented Nuclei (%)” value [5] was 15%, the “Population Healthy Nuclei (%)” value [5] was 31% and the “Population Hoechst High Intensity Objects (%)” value [5] was 13%. The “Population Membrane Permeable-Phenotype (%)” value [5] was 2%, the “Population Mitochondria Different-Phenotype (%)” value [5] was 42% and the “Population Mitotic Cells (%)” value [5] was 48%. For the same compound, the “Population Normal (%)” value [5] was 86%, the “Population Pyknosed Nuclei (%)” value [5] was 52% and the “Population Tubulin-Different-Phenotype (%)” value [5] was 26%. The “Total Cell Count” value [5] was 305, the “Population Apoptotic (%)” value [6] was 10% and the “Population Fragmented Nuclei (%)” value [6] was 5%. The “Population Healthy Nuclei (%)” value [6] was 65%, the “Population Hoechst High Intensity Objects (%)” value [6] was 2% and the “Population Membrane Permeable-Phenotype (%)” value [6] was 1%. For the same compound, the “Population Mitochondria Different-Phenotype (%)” value [6] was 16%, the “Population Mitotic Cells (%)” value [6] was 89% and the “Population Normal (%)” value [6] was 97%. For the same compound, the “Population Pyknosed Nuclei (%)” value [6] was 29%, the “Population Tubulin-Different-Phenotype (%)” value [6] was 25% and the “Total Cell Count” value [6] was 349. The “Population Apoptotic (%)” value [7] was 46%, the “Population Fragmented Nuclei (%)” value [7] was 18% and the “Population Healthy Nuclei (%)” value [7] was 31%. The “Population Hoechst High Intensity Objects (%)” value [7] was 17%, the “Population Membrane Permeable-Phenotype (%)” value [7] was 0% and the “Population Mitochondria Different-Phenotype (%)” value [7] was 76%. For the same compound, the “Population Mitotic Cells (%)” value [7] was 53%, the “Population Normal (%)” value [7] was 82% and the “Population Pyknosed Nuclei (%)” value [7] was 49%. For the same compound, the “Population Tubulin-Different-Phenotype (%)” value [7] was 38%, the “Total Cell Count” value [7] was 280 and the “Population Apoptotic (%)” value [8] was 28%. For the same compound, the “Population Fragmented Nuclei (%)” value [8] was 7%, the “Population Healthy Nuclei (%)” value [8] was 51% and the “Population Hoechst High Intensity Objects (%)” value [8] was 3%. The “Population Membrane Permeable-Phenotype (%)” value [8] was 4%, the “Population Mitochondria Different-Phenotype (%)” value [8] was 33% and the “Population Mitotic Cells (%)” value [8] was 71%. For the same compound, the “Population Normal (%)” value [8] was 96%, the “Population Pyknosed Nuclei (%)” value [8] was 41% and the “Population Tubulin-Different-Phenotype (%)” value [8] was 30%. For the same compound, the “Total Cell Count” value [8] was 233, the “Population Apoptotic (%)” value [9] was 44% and the “Population Fragmented Nuclei (%)” value [9] was 15%. For the same compound, the “Population Healthy Nuclei (%)” value [9] was 43%, the “Population Hoechst High Intensity Objects (%)” value [9] was 14% and the “Population Membrane Permeable-Phenotype (%)” value [9] was 10%. The “Population Mitochondria Different-Phenotype (%)” value [9] was 22%, the “Population Mitotic Cells (%)” value [9] was 55% and the “Population Normal (%)” value [9] was 85%. For the same compound, the “Population Pyknosed Nuclei (%)” value [9] was 41%, the “Population Tubulin-Different-Phenotype (%)” value [9] was 28% and the “Total Cell Count” value [9] was 343. For the same compound, the “Population Apoptotic (%)” value [10] was 8%, the “Population Fragmented Nuclei (%)” value [10] was 6% and the “Population Healthy Nuclei (%)” value [10] was 78%. For the same compound, the “Population Hoechst High Intensity Objects (%)” value [10] was 4%, the “Population Membrane Permeable-Phenotype (%)” value [10] was 4% and the “Population Mitochondria Different-Phenotype (%)” value [10] was 6%. The “Population Mitotic Cells (%)” value [10] was 91%, the “Population Normal (%)” value [10] was 95% and the “Population Pyknosed Nuclei (%)” value [10] was 14%. For the same compound, the “Population Tubulin-Different-Phenotype (%)” value [10] was 21%, the “Total Cell Count” value [10] was 595 and the “Population Apoptotic (%)” value [11] was 57%. For the same compound, the “Population Fragmented Nuclei (%)” value [11] was 24%, the “Population Healthy Nuclei (%)” value [11] was 24% and the “Population Hoechst High Intensity Objects (%)” value [11] was 17%. The “Population Membrane Permeable-Phenotype (%)” value [11] was 1%, the “Population Mitochondria Different-Phenotype (%)” value [11] was 63% and the “Population Mitotic Cells (%)” value [11] was 42%. The “Population Normal (%)” value [11] was 82%, the “Population Pyknosed Nuclei (%)” value [11] was 51% and the “Population Tubulin-Different-Phenotype (%)” value [11] was 36%. The “Total Cell Count” value [11] was 280, the “Population Apoptotic (%)” value [12] was 17% and the “Population Fragmented Nuclei (%)” value [12] was 6%. The “Population Healthy Nuclei (%)” value [12] was 58%, the “Population Hoechst High Intensity Objects (%)” value [12] was 3% and the “Population Membrane Permeable-Phenotype (%)” value [12] was 5%. For the same compound, the “Population Mitochondria Different-Phenotype (%)” value [12] was 29%, the “Population Mitotic Cells (%)” value [12] was 82% and the “Population Normal (%)” value [12] was 96%. The “Population Pyknosed Nuclei (%)” value [12] was 35% and the “Total Cell Count” value [12] was 284.

Source: ChEMBL document CHEMBL4689842, “EUbOPEN Chemogenomics Library wave 1” (2021)
